From ChEMBL document CHEMBL1154414, “In vitro and in vivo activities of T-705 against arenavirus and bunyavirus infections” (Antimicrob Agents Chemother, 2007)
Active and inactive are the calls of the source. No cut-off for these calls is given here.

Experiments:
Pichinde virus [1] = experiment: Antiviral activity against Pichinde virus An 4763 infected Syrian golden hamster assessed as mean serum ALT levels at 50 mg/kg, po twice daily for 7 days administered 24 hrs post viral-challenge measured on day 7 of viral infection; assay type: functional
Outline: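 Hamsters were challenged intraperitoneally (bilateral, 65 PFU) and given twice-daily oral gavage doses (0.4% CMC vehicle). Five per group were sacrificed on day 7 and serum was collected. Serum ALT activity was measured by kinetic assay. Three sham-infected animals set the baselines.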

Pichinde virus [2] = experiment: Antiviral activity against Pichinde virus An 4763 in Vero cells assessed as inhibition of virus-induced visual cytopathic effect after 7 to 8 days; assay type: functional, organism-based
Outline: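 Subconfluent (50-70%) Vero cells were infected with virus in 2% FBS medium at the CCID50 giving maximal CPE. Half-log drug dilutions were added at infection. EC50 was obtained by regression analysis.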

Pichinde virus [3] = experiment: Antiviral activity against Pichinde virus An 4763 infected Syrian golden hamster assessed as mean viral titer per 0.1 mL of serum at 20 mg/kg, po twice daily for 7 days administered 72 hrs post viral-challenge measured on day 7 of viral infection; assay type: functional
Outline: (§1)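 Hamsters (groups of 15, placebo 25-30) were dosed orally by gavage twice daily (drug suspended in 0.4% CMC) after bilateral intraperitoneal challenge with 65 PFU. Five per group were killed on day 7. Liver homogenate or serum was serially diluted onto triplicate B-SC-1 wells, CPE was read at 6-8 days, and the 50% endpoint was taken. Range was 2.8-9.5 log10 CCID50/0.1 g or 0.1 ml, with undetectable assigned <2.8.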

Punta Toro virus [4] = experiment: Antiviral activity against 500 PFU Punta Toro virus Adames infected C57BL/6 mouse assessed as mean viral titer per 0.1 g of liver at 30 mg/kg, po twice daily administered 24 hrs post viral challenge measured on day 3 of viral infection; assay type: functional
Outline: (§2)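 Mice were infected subcutaneously with PTV and dosed by oral gavage twice daily; 5 per group (10 placebo) were killed on day 3 or 4. Liver homogenate or serum was serially diluted onto triplicate LLC-MK2 monolayers, and CPE was read 6–8 days later. 50% endpoints gave log10 CCID50 per 0.1 g liver or 0.1 ml serum. Detection range was 2.8–9.5; undetectable samples were assigned <2.8.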

Punta Toro virus [5] = experiment: Antiviral activity against 5000 PFU Punta Toro virus Adames infected C57BL/6 mouse assessed as mean serum ALT levels at 30 mg/kg, po twice daily administered 24 hrs post viral challenge measured on day 3 of viral infection; assay type: functional
Outline: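 C57BL/6 mice received subcutaneous PTV, then oral gavage twice daily for 5–7 days. T-705 was given in 0.4% CMC and ribavirin in saline. Five mice per group (10 placebo) were killed on day 3 or 4, and serum was collected. ALT activity was measured by kinetic assay. Three sham-infected mice set baselines.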

Pichinde virus [6] = experiment: Antiviral activity against Pichinde virus An 4763 infected Syrian golden hamster assessed as animals with detectable virus level in liver at 40 mg/kg, po twice daily for 7 days administered 4 hrs before viral-challenge measured on day 7 of viral infection; assay type: functional
Punta Toro virus [7] = experiment: Antiviral activity against 5000 PFU Punta Toro virus Adames infected C57BL/6 mouse assessed as animals with detectable virus level in serum at 10 mg/kg, po twice daily administered 24 hrs post viral challenge measured on day 3 of viral infection; assay type: functional; outline: as §2
Punta Toro virus [8] = experiment: Antiviral activity against 500 PFU Punta Toro virus Adames infected C57BL/6 mouse assessed as animals with detectable virus level in serum at 10 mg/kg, po twice daily administered 24 hrs post viral challenge measured on day 3 of viral infection; assay type: functional
Outline: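 T-705 was suspended in 0.4% carboxymethylcellulose and given by oral gavage twice daily. Mice were infected subcutaneously with PTV. Five mice per group (10 placebo) were sacrificed on day 3 or 4. Liver homogenate or serum was serially diluted onto triplicate LLC-MK2 monolayers, and CPE was read at 6–8 days. The detection limit was 2.8 log10 CCID50 per 0.1 g liver or 0.1 ml serum.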

Punta Toro virus [9] = experiment: Antiviral activity against 500 PFU Punta Toro virus Adames infected C57BL/6 mouse assessed as mean viral titer per 0.1 g of liver at 10 mg/kg, po twice daily administered 24 hrs post viral challenge measured on day 3 of viral infection; assay type: functional; outline: as §2
Pichinde virus [10] = experiment: Antiviral activity against Pichinde virus An 4763 infected Syrian golden hamster assessed as animals with detectable virus level in liver at 20 mg/kg, po twice daily for 7 days administered 24 hrs post viral-challenge measured on day 7 of viral infection; assay type: functional; outline: as §1
Pichinde virus [11] = experiment: Antiviral activity against Pichinde virus An 4763 infected Syrian golden hamster assessed as mean day of death at 50 mg/kg, po twice daily for 7 days administered 24 hrs post viral-challenge; assay type: functional
Outline: (§3)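 Groups of 15 hamsters (placebo 25-30) were challenged intraperitoneally (bilateral, 65 PFU) and dosed twice daily by oral gavage in 0.4% CMC for 5 to 7 days.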

Punta Toro virus [12] = experiment: Antiviral activity against Punta Toro virus Adames infected Syrian golden hamster assessed as inhibition of liver damage at 30 mg/kg, po twice daily administered 4 hrs before viral challenge measured on day 4 of viral infection; assay type: functional, organism-based; design: dose 30 mg/kg
Outline: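 Hamsters were challenged subcutaneously with 50 PFU and dosed twice daily by oral gavage in 0.4% CMC. Five per group were sacrificed on day 3 or 4. Livers were scored 0-4 for icterus, and serum ALT was measured by kinetic assay against three sham-infected baseline animals.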

Punta Toro virus [13] = experiment: Antiviral activity against 5000 PFU Punta Toro virus Adames infected C57BL/6 mouse assessed as mean day of death at 10 mg/kg, po twice daily for 5 days administered 24 hrs post viral challenge; assay type: functional
Outline: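 PTV was inoculated subcutaneously into mice in groups of 15 (25–30 placebo). Dosing was by oral gavage twice daily for 5–7 days, with T-705 suspended in 0.4% CMC and ribavirin in saline. Remaining animals were observed 21–28 days for survival and day of death. Test doses had first been checked for tolerance in uninfected animals.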

Pichinde virus [14] = experiment: Antiviral activity against Pichinde virus An 4763 infected Syrian golden hamster assessed as mean viral titer per 0.1 mL of serum at 50 mg/kg, po twice daily for 7 days administered 72 hrs post viral-challenge measured on day 7 of viral infection; assay type: functional; outline: as §1
Pichinde virus [15] = experiment: Antiviral activity against Pichinde virus An 4763 infected Syrian golden hamster assessed as mean day of death at 50 mg/kg, po twice daily for 7 days administered 72 hrs post viral-challenge measured on day 7 of viral infection; assay type: functional; outline: as §3
Punta Toro virus [16] = experiment: Antiviral activity against Punta Toro virus Adames infected Syrian golden hamster assessed as survival at 30 mg/kg, po twice daily for 6 days administered 4 hrs before viral challenge; assay type: functional
Outline: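 Hamsters (groups of 15, placebo 25-30) were challenged subcutaneously with 50 PFU and dosed twice daily by oral gavage in 0.4% CMC vehicle.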

Pichinde virus [17] = experiment: Antiviral activity against Pichinde virus An 4763 infected Syrian golden hamster assessed as mean viral titer per 0.1 g of liver at 40 mg/kg, po twice daily for 7 days administered 4 hrs before viral-challenge measured on day 7 of viral infection; assay type: functional; outline: as §1
Punta Toro virus [18] = experiment: Antiviral activity against 5000 PFU Punta Toro virus Adames infected C57BL/6 mouse assessed as mean viral titer per 0.1 g of liver at 30 mg/kg, po twice daily administered 24 hrs post viral challenge measured on day 3 of viral infection; assay type: functional; outline: as §2
Punta Toro virus [19] = experiment: Antiviral activity against 5000 PFU Punta Toro virus Adames infected C57BL/6 mouse assessed as animals with detectable virus level in liver at 10 mg/kg, po twice daily administered 24 hrs post viral challenge measured on day 3 of viral infection; assay type: functional; outline: as §2

`NC(=O)c1nc(F)cnc1O` [FAVIPIRAVIR] gave an Activity (Pichinde virus [1]) of 61 IU/L, an EC50 (Pichinde virus [2]) of 6 µM and a log10CCID50 (Pichinde virus [3]) greater than 8.6. The log10CCID50 (Punta Toro virus [4]) was less than 3.2, the Activity (Punta Toro virus [5]) was 521 IU/L and the Activity (Pichinde virus [6]) was 20%. For the same molecule, the Activity (Punta Toro virus [7]) was 80%, the Activity (Punta Toro virus [8]) was 100% and the log10CCID50 (Punta Toro virus [9]) was less than 2.8. The Activity (Pichinde virus [10]) was 100%, the Activity (Pichinde virus [11]) was greater than 21 days and the Activity (Punta Toro virus [12]) was “Active”. The Activity (Punta Toro virus [13]) was 4.4 days, the log10CCID50 (Pichinde virus [14]) was 6.6 and the Activity (Pichinde virus [15]) was 14.8 days. For the same molecule, the survival at 30 mg/kg (Punta Toro virus [16]; Punta Toro virus, Adames) was 90%, the log10CCID50 (Pichinde virus [17]) was less than 3.2 and the log10CCID50 (Punta Toro virus [18]) was less than 2.9. The Activity (Punta Toro virus [19]) was 20%.

Work on `NC(=O)c1ncn([C@@H]2O[C@H](CO)[C@@H](O)[C@H]2O)n1` [RIBAVIRIN] yielded an Activity (Pichinde virus [1]) of 26 IU/L, an EC50 (Pichinde virus [2]) of 13 µM and a log10CCID50 (Pichinde virus [3]) of 6.8. It also gave a log10CCID50 (Punta Toro virus [4]) of less than 3.1, an Activity (Punta Toro virus [5]) of 1491 IU/L and an Activity (Pichinde virus [6]) of 20%. It also gave an Activity (Punta Toro virus [7]) of 100%, an Activity (Punta Toro virus [8]) of 100% and a log10CCID50 (Punta Toro virus [9]) of less than 2.9. The Activity (Pichinde virus [10]) was 100%, the Activity (Pichinde virus [11]) was greater than 21 days and the Activity (Punta Toro virus [12]) was “Active”. For the same molecule, the Activity (Punta Toro virus [13]) was 4 days, the log10CCID50 (Pichinde virus [14]) was 6 and the Activity (Pichinde virus [15]) was 18.5 days. The Activity (Punta Toro virus [16]) was 70%, the log10CCID50 (Pichinde virus [17]) was less than 3.2 and the log10CCID50 (Punta Toro virus [18]) was less than 2.9. It also gave an Activity (Punta Toro virus [19]) of 0%.
